# Results taken from publication PMC10404122 (Drug Design, Development and Therapy, 2023).
# Experiments:
# [1] = plasma concentration; cited from earlier work
# [2] = Stability of plasma samples; assay type: in vitro ADME; conditions: human plasma (EDTA), −20 °C, HPLC-MS/MS of A2-2
# [3] = Population pharmacokinetic model; assay type: in vivo, human; conditions: ICU patients, iv, 304 samples from 108 patients, two-compartment model
# Method in brief: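 NONMEM fit with FOCE with interaction. One- vs two-compartment chosen by goodness-of-fit plots. Covariates tested: sex, age, weight, ALB, Scr, Cockcroft-Gault Ccr, CKD-EPI eGFR, CRRT, APACHE II. Forward inclusion at P < 0.05 (ΔOFV −3.84), backward elimination at P < 0.001 (ΔOFV −10.828). Robustness checked with 1000 bootstrap resamples (median, 2.5–97.5 percentiles). VPC, NPDE and external-set MPE/RMSE also run.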
# [4] = cited from earlier work
# [5] = cited from earlier work; remark: listed apart in the source
substance,measurement,setting,value
teicoplanin,concentration inducing adverse effects: thrombocytopenia,[1],≥ 40000 ng/mL
same,time for which plasma samples were found to be stable,[2],at least 41 days
same,"Q, inter-compartmental clearance, final model estimate",[3],3.08 L/h
same,"Vc, volume of the central compartment, final model estimate",[3],14.4 L
same,"Vp, volume of the peripheral compartment, final model estimate",[3],51.6 L
same,patients in whom the standard dosing regimen was insufficient to achieve 10 mg/L,"[4]; 400 mg q12h×3, 400 mg qd, within the initial three days",more than 50%
same,elimination half-life,[4],169 h
same,plasma protein binding rate,[5],over 90%
